Measurements: ChEMBL document CHEMBL4177574, “A novel class of Plasmodial ClpP protease inhibitors as potential antimalarial agents” (Bioorg Med Chem, 2017)
The source made the active and inactive calls. No cut-off for these calls is given here. Where a SMILES comes first, the peptide text is derived from it. The star is where a group is joined. Cbz = O=C(OCc1ccccc1)*; OBn = c1ccc(CO*)cc1

Key:
Plasmodium falciparum [1] = experiment: Antimalarial activity against Plasmodium falciparum 3D7 assessed as inhibition of parasite growth incubated for 96 hrs in presence of 4% haematocrit by SYBR green dye based assay; format: functional, organism-based
Method in brief: (§1)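 P. falciparum 3D7 in RPMI with 0.5% albumax at 4% haematocrit, sorbitol-synchronized, starting parasitaemia ~1%. Compound added at final 0–100 µM, with DMSO in control wells. Growth ran 96 h and was read by SYBR green DNA-dye fluorescence. Triplicate wells, experiment repeated twice; IC50 derived from these.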

[2] = Inhibition of recombinant Plasmodium falciparum ClpP expressed in Escherichia coli BL21(DE3) using Suc-LLVY-AMC substrate incubated for 3 to 6 hrs by fluorimetric assay
Method in brief: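 The protease domain of PfClpP (aa 168–370) was His-tagged in pET28a, expressed in E. coli BL21(DE3) with 1 mM IPTG at 37 °C for 3–4 h, Ni-NTA purified and BCA quantified. Assay used 13 µM enzyme in 0.1 M sodium acetate pH 7.0 with 1.0 mM DTT and 50 µM Suc-LLVY-AMC final. AMC fluorescence (ex 355/em 460) was followed continuously for 3–6 h at RT; IC50 by curve fitting.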

Plasmodium falciparum [3] = experiment: Effect on nuclear division in ACP-GFP expressing Plasmodium falciparum D10 apicoplast at 10 uM measured at 96 hrs post dose by DAPI dye based confocal laser-scanning microscopy; format: functional, organism-based
Plasmodium falciparum [4] = experiment: Inhibition of apicoplast growth in ACP-GFP expressing Plasmodium falciparum D10 at 10 uM measured during second cycle by DAPI dye based confocal laser-scanning microscopy; format: functional, organism-based
Method in brief: (§2)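 D10 ACP-GFP parasites were grown like 3D7 with 100 nM pyrimethamine, and ring stages (8–10 hpi) were treated with compound. Parasites were sampled at 36/40 hpi and 72 hpi, DAPI-stained at 2 µg/mL final for 30 min at 37 °C, and imaged by confocal microscopy for apicoplast GFP morphology.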

Plasmodium falciparum [5] = experiment: Inhibition of apicoplast development in ACP-GFP expressing Plasmodium falciparum D10 assessed as induction of round stump-like structures at 10 uM measured at 72 hrs post dose by DAPI dye based confocal laser-scanning microscopy; format: functional, organism-based; method in brief: as §2
HeLa = experiment: Cytotoxic activity against human HeLa cells assessed as reduction in cell viability incubated for 48 hrs by MTT assay
Plasmodium falciparum [6] = experiment: Effect on apicoplast development in ACP-GFP expressing Plasmodium falciparum D10 at 10 uM measured during first cycle by DAPI dye based confocal laser-scanning microscopy; format: functional, organism-based; method in brief: as §2
Plasmodium falciparum [7] = experiment: Inhibition of apicoplast development in ACP-GFP expressing Plasmodium falciparum D10 assessed as induction of round stump-like structures at 10 uM measured at 90 to 96 hrs post dose by DAPI dye based confocal laser-scanning microscopy; format: functional, organism-based
Plasmodium falciparum [8] = experiment: Antimalarial activity against Plasmodium falciparum 3D7 assessed as reduction in mature schizonts formation after 60 hrs post infection; format: functional, organism-based
Plasmodium falciparum [9] = experiment: Inhibition of apicoplast development in ACP-GFP expressing Plasmodium falciparum D10 at 10 uM measured during second cycle by DAPI dye based confocal laser-scanning microscopy; format: functional, organism-based; method in brief: as §2
[10] = Ratio of IC50 for inhibition of recombinant Plasmodium falciparum ClpP expressed in Escherichia coli BL21(DE3) to IC50 for antimalarial activity against Plasmodium falciparum 3D7
Plasmodium falciparum [11] = experiment: Antimalarial activity against Plasmodium falciparum 3D7 assessed as inhibition of parasite growth at 100 uM incubated for 96 hrs in presence of 4% haematocrit by SYBR green dye based assay; format: functional, organism-based; method in brief: as §1
[12] = Plasmodium falciparum, 3D7, 96 h, read-out: IC50

SMILES | IC50 (Plasmodium falciparum [1]; [12]) [µM] | IC50 [2] [µM] | Ki ([2]; read-out: Ki) [µM] | IC50 (Plasmodium falciparum [1]) | Ki [2] | further results
CC(CCc1ccccc1)NC(=O)CSc1nc2sc3c(c2c(=O)n1CCc1ccccc1)CC(C(C)C)OC3 (stereo unspecified) | 25 | 23 | 9 | – | – | –
COc1ccc(C(=O)CSc2nc(C)cc(SCC(=O)NNC(=O)Cc3ccccc3)n2)cc1 | 11.8 | 34.7 | 14.2 | – | – | –
CCN(CC)c1ccc(C(=O)CSc2nc(C)cc(SCC(=O)NNC(=O)Cc3ccccc3)n2)cc1 | 12.1 | 28.3 | 11.6 | – | – | –
CCc1ccc(CSc2ncc(Cl)c(C(=O)NCCC(=O)Nc3ccc(Cl)cc3)n2)cc1 | – | > 100 | – | Not Active | Not Active | –
O=C(O)c1cnc2n(c1=O)CC(c1ccccc1)=C(CN1CCOCC1)S2 | 11 | > 100 | – | – | Not Active | –
O=C(CSc1nc(SCC(=O)NCc2ccco2)nc(SCC(=O)NCc2ccco2)n1)NCc1ccco1 | – | 92 | 38 | Not Active | – | –
CCOC(=O)c1cnc(SCCN2CCOCC2)[nH]c1=O | – | > 100 | – | Not Active | Not Active | –
CCN(CC)c1ccc(C(=O)CSc2ncc(C(=O)NCCCc3ccccc3)c(=O)n2Cc2ccccc2)cc1 | 9.2 | > 100 | – | – | Not Active | –
CCc1nnc(NC(=O)CSc2nnc(-c3cc4ccccc4cc3O)n2CCOC)s1 | 27 | 30 | 12.1 | – | – | –
N#Cc1ccc(C(=O)CSc2ncc(C(=O)NCCCc3ccccc3)c(=O)n2Cc2ccccc2)cc1 | 13.7 | > 100 | – | – | Not Active | –
Cc1cc(SCC(=O)NNC(=O)Cc2ccccc2)nc(SCCN2CCOCC2)n1 | 14.4 | 30.3 | 12.3 | – | – | –
O=C(CSc1ncc(C(=O)NCCCc2ccccc2)c(=O)n1Cc1ccccc1)c1ccccc1 | 20 | 24 | 10 | – | – | –
O=C(NCCCc1ccccc1)c1cnc(SCCN2CCOCC2)[nH]c1=O | 22 | 44 | 18 | – | – | –
O=C(NCCCc1ccccc1)c1cnc(SCCN2CCOCC2)n(Cc2ccccc2)c1=O | 9 | 10.5 | 2.3 | – | – | Activity (Plasmodium falciparum [3]): inactive; growth inhibition (GI) (Plasmodium falciparum [4]): Active; Activity (Plasmodium falciparum [5]): Active; IC50 (HeLa): > 5000 µM; Activity (Plasmodium falciparum [6]): inactive; Activity (Plasmodium falciparum [7]): Active; Activity (Plasmodium falciparum [8]): Active; inhibition (Plasmodium falciparum [9]): Active
Cc1cc(SCC(=O)NNC(=O)Cc2ccccc2)nc(SCC(=O)N2CCOCC2)n1 | 17.3 | 28.8 | 11.8 | – | – | –
CC(C)C1Cc2c(sc3nc(SCC(=O)NCc4ccccc4)n(CCc4ccccc4)c(=O)c23)CO1 (stereo unspecified) | – | > 100 | – | Not Active | Not Active | –

SMILES | IC50 (Plasmodium falciparum [1]; [12]) [µM] | IC50 [2] [µM] | Ki ([2]; read-out: Ki) [µM] | IC50 (Plasmodium falciparum [1]) | Ki [2] | further results
O=C(NCCCc1ccccc1)c1cnc(SCC(=O)N2CCOCC2)n(Cc2ccccc2)c1=O | 11.7 | 46 | 18.8 | – | – | –
CCOC(=O)CSc1ncc(C(=O)NCCCc2ccccc2)c(=O)n1Cc1ccccc1 | 15.9 | 58.3 | 23.8 | – | – | –
O=C(CNC(=O)OCc1ccccc1)N[C@@H](CCC(=O)OCc1ccccc1)C(=O)OCc1ccccc1 (Cbz-Gly-Glu(OBn)-OBn) | – | > 100 | – | Not Active | Not Active | –
O=C(COc1ccccc1)Nc1cc(NC(=O)COc2ccccc2)cc(C(=O)Nc2nccs2)c1 | – | 88 | 36 | Not Active | – | –
COc1cccc(NC(=O)CSc2nc3sc4c(c3c(=O)n2CCc2ccccc2)CC(C(C)C)OC4)c1 (stereo unspecified) | – | > 100 | – | Not Active | Not Active | –
CCCCOc1ccc(-c2nn(-c3ccccc3)cc2/C=C(\C#N)C(=O)NCc2ccco2)c(C)c1 | – | > 100 | – | Not Active | Not Active | –
Cc1cc(SCC(=O)NNC(=O)Cc2ccccc2)nc(SCC(=O)c2ccc(C#N)cc2)n1 | 12.4 | 37.4 | 15.3 | – | – | –
COc1ccc(C(=O)CSc2ncc(C(=O)NCCCc3ccccc3)c(=O)n2Cc2ccccc2)cc1 | 2.4 | 45 | 18 | – | – | Ratio IC50 [10]: 20
CCCOc1ccc(-c2nn(-c3ccccc3)cc2/C=C2\SC(=S)N(CCc3ccccc3)C2=O)cc1F | – | > 100 | – | Not Active | Not Active | –
CCOC(=O)c1cnc(SCC(=O)NNC(=O)Cc2ccccc2)[nH]c1=O | 82.5 | 42 | 17 | – | – | –
CCCc1cc(=O)oc2cc(OCC(=O)N[C@@H](CSCc3ccccc3)C(=O)O)ccc12 | – | > 100 | – | Not Active | Not Active | –
O=C(CSc1ncc(C(=O)NCCCc2ccccc2)c(=O)n1Cc1ccccc1)NNC(=O)Cc1ccccc1 | – | 72.6 | 29.5 | Not Active | – | inhibition (Plasmodium falciparum [11]): inactive
COc1ccc(CNC(=O)C(=O)N/N=C/c2ccc(CNS(=O)(=O)c3ccc(Br)cc3)o2)cc1 | – | > 100 | – | Not Active | Not Active | –
CCOC(=O)c1cnc(SCCN2CCOCC2)n(CC(=O)c2ccccc2)c1=O | 19 | 40 | 16 | – | – | –
Cc1cc(SCC(=O)NNC(=O)Cc2ccccc2)nc(SCC(=O)c2ccccc2)n1 | 75 | 26 | 11 | – | – | –
O=C(CSc1ncc(C(=O)NCCCc2ccccc2)c(=O)n1Cc1ccccc1)c1ccc(O)cc1 | 9.2 | 53 | 21.6 | – | – | –
